Assay [1] concerns the target T1, D(2) dopamine receptor (Rattus norvegicus, UniProt P61169). Put plainly: Binding affinity against dopamine receptor D2 from rat striatal homogenates using [3H]YM-09151-2. In a few lines: (§1)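 Competition binding with rat striatal homogenates in Tris-HCl, pH 7.4, containing 150 mM NaCl at 30 °C. […] Nonspecific binding was defined by (+)-butaclamol. Six or more concentrations bracketing the IC50 were run in duplicate, with three replications. IC50 values came from curve fitting.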

Assay [2] has as its target Tyrosine 3-monooxygenase (Rattus norvegicus) (UniProt P04177). Briefly: Tyrosine hydroxylase activity at 0.1 uM in rat striatal minces. Format: functional.
The target of assay [3] is T2, D(1A) dopamine receptor (Rattus norvegicus, UniProt P18901). Briefly: Binding affinity against dopamine receptor D1 from rat striatal homogenates, using [3H]SCH-23390 as radioligand. The method in brief:
(§2)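 Competition binding with rat striatal homogenates in Tris-HCl, pH 7.4, with 150 mM NaCl at 30 °C. […] Nonspecific binding was defined by 0.3 μM cis-(Z)-flupenthixol. Six or more concentrations bracketing the IC50 were run in duplicate, with three replications. IC50 values came from curve fitting.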

Assay [4] concerns the target Tyrosine 3-monooxygenase (Rattus norvegicus) (UniProt P04177). Briefly: Tyrosine hydroxylase activity at 0.1 uM in rat striatal minces; effect blocked by BMY-14802. Format: functional.
Assay [5] concerns the target T2, D(1A) dopamine receptor. Briefly: Binding affinity against dopamine receptor D1 from rat striatal homogenates, using [3H]SCH-23,390 as radioligand. The method in brief:
as §2

Assay [6] concerns the target T1, D(2) dopamine receptor. Put plainly: Binding affinity against dopamine receptor D2 from rat striatal homogenates, using [3H]YM-09151-2 as radioligand. The method in brief:
as §1

Assay [7] deals with Tyrosine 3-monooxygenase (Rattus norvegicus) (UniProt P04177). Briefly: Tyrosine hydroxylase activity at 0.1 uM in rat striatal minces; effect not blocked by BMY-14802. The format is functional.
Chain of Tyrosine 3-monooxygenase (Rattus norvegicus) (P04177 whole entry): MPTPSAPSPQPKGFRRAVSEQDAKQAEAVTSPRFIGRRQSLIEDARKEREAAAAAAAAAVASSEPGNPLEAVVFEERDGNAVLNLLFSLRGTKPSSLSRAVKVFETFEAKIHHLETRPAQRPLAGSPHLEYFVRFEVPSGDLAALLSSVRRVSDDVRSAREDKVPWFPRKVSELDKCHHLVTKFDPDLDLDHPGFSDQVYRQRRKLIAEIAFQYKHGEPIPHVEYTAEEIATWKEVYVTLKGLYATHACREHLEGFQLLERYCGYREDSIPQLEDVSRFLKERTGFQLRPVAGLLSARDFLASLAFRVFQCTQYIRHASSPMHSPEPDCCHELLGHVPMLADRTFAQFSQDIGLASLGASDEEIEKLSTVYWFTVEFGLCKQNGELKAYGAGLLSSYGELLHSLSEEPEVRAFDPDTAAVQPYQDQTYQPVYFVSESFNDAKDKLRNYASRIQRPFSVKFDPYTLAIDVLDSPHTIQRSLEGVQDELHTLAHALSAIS
For assay [8] the target is unchanged. Put plainly: Tyrosine hydroxylase activity at 0.1 uM in rat striatal minces; effect not blocked bt BMY-14802. Format: functional.

T2 sequence (P18901 whole entry): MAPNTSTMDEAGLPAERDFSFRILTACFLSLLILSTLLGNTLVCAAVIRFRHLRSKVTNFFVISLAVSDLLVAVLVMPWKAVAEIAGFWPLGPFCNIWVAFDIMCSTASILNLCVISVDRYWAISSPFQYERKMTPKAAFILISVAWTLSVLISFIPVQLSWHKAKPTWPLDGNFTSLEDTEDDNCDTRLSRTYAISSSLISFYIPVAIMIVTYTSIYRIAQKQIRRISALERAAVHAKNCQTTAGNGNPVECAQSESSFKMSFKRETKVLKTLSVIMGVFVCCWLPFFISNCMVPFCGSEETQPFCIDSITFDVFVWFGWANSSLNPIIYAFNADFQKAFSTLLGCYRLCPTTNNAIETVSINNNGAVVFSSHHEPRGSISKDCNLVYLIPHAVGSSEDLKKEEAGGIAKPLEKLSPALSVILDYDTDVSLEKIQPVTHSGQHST
T1 sequence (P61169 whole entry): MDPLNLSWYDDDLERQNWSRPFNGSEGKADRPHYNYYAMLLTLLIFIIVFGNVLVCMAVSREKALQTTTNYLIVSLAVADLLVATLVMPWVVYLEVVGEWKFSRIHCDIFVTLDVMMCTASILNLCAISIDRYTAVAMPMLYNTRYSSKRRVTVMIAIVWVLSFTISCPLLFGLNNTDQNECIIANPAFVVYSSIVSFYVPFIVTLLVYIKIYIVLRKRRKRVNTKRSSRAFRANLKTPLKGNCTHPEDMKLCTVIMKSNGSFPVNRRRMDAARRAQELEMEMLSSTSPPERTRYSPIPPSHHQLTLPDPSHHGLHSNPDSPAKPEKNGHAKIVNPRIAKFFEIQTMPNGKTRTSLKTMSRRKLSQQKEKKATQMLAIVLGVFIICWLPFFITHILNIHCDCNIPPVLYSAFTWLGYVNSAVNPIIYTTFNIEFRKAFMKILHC

Usually IC50 stands for the concentration needed to halve the response being measured. A low value points to greater potency. Regarding `C=CCN(CC=C)C1Cc2ccccc2C(c2ccccc2)C1` (configuration not stated), the half-maximal inhibitory concentration (IC50) at D(2) dopamine receptor [1] worked out at 4 µM; at D(1A) dopamine receptor [3] it was 10 µM. Moreover, in assay [2], the Control worked out at 104%.
Molecule `CN(C)[C@H]1Cc2cc(Cl)c(O)cc2[C@H](c2ccccc2)C1` yielded a Control in assay [4] of 128%. Besides, the IC50 came out at 4.13 µM at D(2) dopamine receptor [1] and 1.89 µM on D(1A) dopamine receptor [5].
In the case of `C=CCN(C)C1Cc2ccccc2C(c2ccccc2)C1` (configuration not stated), the Control in assay [2] is 72%.
`CN(C)C1Cc2ccccc2C(c2ccccc2)C1` (configuration not stated): in assay [2], the Control stood at 101%.
The same measure, in the same setting: the result for `CN(C)[C@H]1CCc2ccccc2[C@H]1c1ccccc1` reads 111%.
For `NC1Cc2cc(O)c(O)cc2C(c2ccccc2)C1` (cis isomer) [listing 1 of 2 here], the half-maximal inhibitory concentration (IC50) was > 10 µM at D(2) dopamine receptor [1] and > 30 µM on D(1A) dopamine receptor [3].
As for `CN(C)C1Cc2cc(O)c(O)cc2C(c2ccccc2)C1` (cis isomer) [listing 1 of 2 here], the concentration for half-maximal inhibition (IC50) at D(2) dopamine receptor [1] is > 5 µM; at D(1A) dopamine receptor [3], > 1 µM.
`CN(C)C1Cc2cc(Cl)c(O)cc2C(c2ccccc2)C1` (cis isomer): in assay [2], the Control was 94%.
Still for that read-out and setting: the same measure for `CN(C)C1Cc2cc(O)c(O)cc2C(c2ccccc2)C1` (cis isomer) [listing 2 of 2 here]: 100%; for `NC1Cc2cc(O)c(O)cc2C(c2ccccc2)C1` (cis isomer) [listing 2 of 2 here]: 95%.
On to `NC1Cc2cc(O)c(O)cc2C(c2ccccc2)C1` (trans isomer) [listing 1 of 2 here], for which the IC50 at D(2) dopamine receptor [1] and on D(1A) dopamine receptor [3] was > 30 µM each time.
`C=CCNC1Cc2ccccc2C(c2ccccc2)C1` (trans isomer): the values for the IC50 at D(2) dopamine receptor [1] and on D(1A) dopamine receptor [3] were 6 µM and 10 µM, respectively. Moreover, the Control in assay [2] is 102%.
With `CN(C)C1Cc2cc(O)c(O)cc2C(c2ccccc2)C1` (trans isomer) [listing 1 of 2 here], the IC50 is > 5 µM on D(2) dopamine receptor [1] and > 10 µM at D(1A) dopamine receptor [3].
On to `NC1Cc2ccccc2C(c2ccccc2)C1` (trans isomer), for which the half-maximal inhibitory concentration (IC50) on D(2) dopamine receptor [1] and at D(1A) dopamine receptor [3] was > 10 µM each time. The Control in assay [2] is 86%.
With `CNC1Cc2cc(Cl)c(O)cc2C(c2ccccc2)C1` (trans isomer), the values for the half-inhibitory concentration (IC50) at D(2) dopamine receptor [6] and at D(1A) dopamine receptor [5] were 10 µM and 0.849 µM, respectively. In assay [2], this molecule displayed a Control of 99%.
`CCN(CC)C1Cc2ccccc2C(c2ccccc2)C1` (trans isomer) had a Control in assay [2] of 95%.
Turning to `CN(C)C1Cc2cc(O)c(O)cc2C(c2ccccc2)C1` (trans isomer) [listing 2 of 2 here], the Control in assay [7] was determined as 75%.
As to `NC1Cc2cc(O)c(O)cc2C(c2ccccc2)C1` (trans isomer) [listing 2 of 2 here], in assay [8], the Control came out at 71%.

For the origin of these results see ChEMBL document CHEMBL1126782, “Synthesis and pharmacological evaluation of 1-phenyl-3-amino-1,2,3,4-tetrahydronaphthalenes as ligands for a novel receptor with sigma-like neuromodulatory activity” (J Med Chem, 1993).
